A short description of series [1]: Prodrug conversion in 0.1 M phosphate buffer solution assessed as benzofibrate formation at pH 5.2 at 40 degC after 4 hrs by HPLC analysis. The conditions noted are these: pH 5.2, 4 h. It is filed as physicochemical. An outline of the steps:
(§1)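 10 mg test compound in 10 mL buffer shaken at 400 rpm, 40 °C, 4 h. Buffers: 0.2 M HCl pH 1.0, 0.1 M citric acid pH 3.0, 0.1 M phosphate pH 5.2, 0.2 M phosphate pH 7.4, 0.1 M boric acid pH 9.0. Filtered 0.20 µm; filtrate analysed by HPLC at 254 nm (C-8 column, gradient) for bezafibrate formed / % hydrolysed.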

For series [2], the system named is Mus musculus. Kind of series: Hypolipidemic activity in Swiss albino mouse assessed as reduction in plasma total cholesterol level at 50 mg/kg, po for 8 days measured on day 9 by spectrophotometry relative to control. The arrangement: scale not given: the % may be the effect or the level left. It is filed as functional. The procedure, abridged:
(§2)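 Male Swiss albino mice, 21–30 g, chow fed, acclimatised 1 week; n = 10/group. Oral gavage 50 mg/kg/day for 8 days, suspended in Tween-80 5 µL/mL in 0.5% CMC (10 mL/kg); vehicle controls. Fasted 12 h; day 9 blood taken 1 h post-dose under mild ether. Plasma (4000 rpm, 10 min) TG/TC by spectrophotometric kit; % fall vs control; mean ± SE, ANOVA with Dunnett's.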

Series [3] can be described thus: Prodrug conversion in 0.1 M boric acid buffer solution assessed as benzofibrate formation at pH 9.0 at 40 degC after 4 hrs by HPLC analysis. The conditions noted are these: pH 9, 4 h.
Series [4] concerns Mus musculus. Kind of series: Hypolipidemic activity in Swiss albino mouse assessed as reduction in plasma triglyceride level at 50 mg/kg, po for 8 days measured on day 9 by spectrophotometry relative to control. It is filed as functional. The arrangement: scale not given: the % may be the effect or the level left. The procedure, abridged: as §2
Series [5] can be described thus: Prodrug conversion in 0.2 M phosphate buffer solution assessed as benzofibrate formation at pH 7.4 at 40 degC after 4 hrs by HPLC analysis. The settings on record: pH 7.4, 4 h.
A short description of series [6]: Aqueous stability of the compound in 0.2 M hydrochloric acid buffer solution at pH 1 at 40 degC after 4 hrs by HPLC analysis. The settings on record: pH 1, 4 h. It is filed as physicochemical. An outline of the steps: as §1
Series [7] is described as follows: Octanol-phosphate buffer partition coefficient, log P of the compound at pH 7.4 by HPLC analysis. Format: physicochemical. An outline of the steps: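 1-Octanol and 0.2 M phosphate buffer pH 7.4, mutually pre-saturated 24 h. Compound shaken between 5 mL of each phase for 60 min at 400 rpm, 25 °C, then centrifuged at 3500 rpm for 5 min. Each phase quantified by HPLC at 254 nm. log P = log of octanol/un-ionized aqueous concentration ratio, mean of triplicate.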

The nature of series [8]: Aqueous stability of the compound in 0.1 M citric acid buffer at pH 3 at 40 degC after 4 hrs by HPLC analysis. Format: physicochemical. The conditions noted are these: pH 3, 4 h. An outline of the steps: as §1
Series [9] has as its system Mus musculus. Kind of series: Hypolipidemic activity in Swiss albino mouse assessed as reduction in plasma total cholesterol level at 100 mg/kg, po for 8 days measured on day 9 by spectrophotometry relative to control. The arrangement: scale not given: the % may be the effect or the level left. It is filed as functional. An outline of the steps: (§3)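 Dose-response in male Swiss albino mice (21–30 g, chow fed): oral dosing at 10, 30 or 100 mg/kg/day, vehicle Tween-80 in 0.5% CMC. Plasma triglyceride and total cholesterol measured spectrophotometrically with a commercial kit; % fall relative to untreated control.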

Series [10] deals with Mus musculus. In words: Hypolipidemic activity in Swiss albino mouse assessed as reduction in plasma triglyceride level at 30 mg/kg, po for 8 days measured on day 9 by spectrophotometry relative to control. Format: functional. Details: scale not given: the % may be the effect or the level left. An outline of the steps: as §3
The subject of series [11] is Mus musculus. Kind of series: Hypolipidemic activity in Swiss albino mouse assessed as reduction in plasma total cholesterol level at 30 mg/kg, po for 8 days measured on day 9 by spectrophotometry relative to control. It is filed as functional. Details: scale not given: the % may be the effect or the level left. The procedure, abridged:
as §3

Series [12] deals with Mus musculus. Kind of series: Hypolipidemic activity in Swiss albino mouse assessed as reduction in plasma total cholesterol level at 10 mg/kg, po for 8 days measured on day 9 by spectrophotometry relative to control. Details: scale not given: the % may be the effect or the level left. Format: functional. An outline of the steps:
as §3

Series [13] concerns Mus musculus. In words: Hypolipidemic activity in Swiss albino mouse assessed as reduction in plasma triglyceride level at 10 mg/kg, po for 8 days measured on day 9 by spectrophotometry relative to control. It is filed as functional. The arrangement: scale not given: the % may be the effect or the level left. The procedure, abridged:
as §3

In series [14] the test system is Mus musculus. In words: Hypolipidemic activity in Swiss albino mouse assessed as reduction in plasma triglyceride level at 100 mg/kg, po for 8 days measured on day 9 by spectrophotometry relative to control. Format: functional. Details: scale not given: the % may be the effect or the level left. An outline of the steps:
as §3

Consider `CC(C)(C)C(=O)OCOC(=O)C(C)(C)Oc1ccc(CCNC(=O)c2ccc(Cl)cc2)cc1`, for which the Drug metabolism in series [1] is 1.7 µg/mL; in [3], 0.8 µg/mL; in [5] it was 2.2 µg/mL. Also, the Activity in series [2] came out at 3.4%; in series [4], 18.8%. For the same compound, the Stability entry in series [6] and in [8] was “Stable” each time. In addition, the logD (as a rule, the decadic logarithm of the distribution of all forms, ionised or not, between an organic phase and buffer at a given pH) in [7] is 5.1.
As to `CC(C)(Oc1ccc(CCNC(=O)c2ccc(Cl)cc2)cc1)C(=O)O` [BEZAFIBRATE], the Activity in series [2] is reported as 10.4%; in [4] it was 11.4%. Also, the logD in series [7] was 1.5.
`CC(=O)OCCOC(=O)C(C)(C)Oc1ccc(CCNC(=O)c2ccc(Cl)cc2)cc1`: the Drug metabolism worked out at 0.7 µg/mL in series [1], 2.5 µg/mL in series [3] and 1.8 µg/mL in [5]. The Activity amounted to 2.4% in series [2] and 9.6% in [4]. The Stability result in [6] and in series [8] was “Stable” throughout. Further, in series [7], the logD came out at 3.8.
With `CC(C)(Oc1ccc(CCNC(=O)c2ccc(Cl)cc2)cc1)C(=O)OCCN1CCOCC1`, the Drug metabolism in series [1] was determined as 6.3 µg/mL; in [3], 8.8 µg/mL; in [5], 6.2 µg/mL. For the same compound, the Activity turned out to be 3% in series [2] and 11.8% in series [4]. Further, the Stability result in [6] and in series [8] was “Stable” each time. Also, in [7], the logD amounted to 5.1.
Consider `CC(=O)OC(C)OC(=O)C(C)(C)Oc1ccc(CCNC(=O)c2ccc(Cl)cc2)cc1` (stereo not drawn), for which the Drug metabolism was 0.2 µg/mL in [1], 6.6 µg/mL in [3] and 0.9 µg/mL in series [5]. In addition, the Activity in [2] turned out to be 4.3%; in [4], 17.2%. Also, the Stability result in series [6] and in [8] was “Stable” each time. In series [7], this compound displayed a logD of 4.5.
Consider `Cc1oc(=O)oc1COC(=O)C(C)(C)Oc1ccc(CCNC(=O)c2ccc(Cl)cc2)cc1`, for which the Drug metabolism amounted to 0.2 µg/mL in series [1], 2.6 µg/mL in [3] and 0.5 µg/mL in series [5]. The Activity in series [9] is given as 4%; in series [2], 13%; in series [10] it was 27.1%; in [11] it was 2%; in [12] it was 4.9%; in series [13], 3.51%. In addition, the figures for the Activity in series [4] and in [14] were 30.2% and 22.3%, respectively. Moreover, the Stability result in series [6] and in series [8] was “Stable” each time. This compound also showed a logD in series [7] of 3.1.
For `CC(C)OC(=O)OC(C)OC(=O)C(C)(C)Oc1ccc(CCNC(=O)c2ccc(Cl)cc2)cc1` (stereo not drawn), the Activity in [2] is listed as -5.6%; in [4] it was 3.9%.
Taken in the same sequence, the figures for `CC(C)OC(=O)OCOC(=O)C(C)(C)Oc1ccc(CCNC(=O)c2ccc(Cl)cc2)cc1` were 3% and 3%.

The record behind these values is ChEMBL document CHEMBL2086278, “Synthesis and biological evaluation of ester prodrugs of Benzafibrate as orally active hypolipidemic agents” (Eur J Med Chem, 2012).
